Experimental data taken from ChEMBL document CHEMBL1135601, “Synthesis and biolocalization of water-soluble sapphyrins” (J Med Chem, 2002).

How the values were obtained:
[1] = Biodistribution after day 6 in mouse spleen; format: ADME, organism-based
Outline: (§1)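 Female outbred CD-1 nude mice (18-20 g) bearing subcutaneous human pancreatic adenocarcinoma UB 290896 (2 × 2 mm pieces, right flank; used at tumor diameter 4.5-5.5 mm). Aqueous solution (∼1 mmol L-1) given subcutaneously at 15 µmol kg-1 per day for 3 days. Mice killed 1, 3, 6 or 9 days after the last injection. Five mice per time point, plus 5 noninjected controls.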

[2] = Biodistribution after day 9 in mouse spleen; format: ADME, organism-based; outline: as §1
[3] = Biodistribution after day 1 in mouse kidney; format: ADME, organism-based; outline: as §1
[4] = Biodistribution after day 9 in mouse blood; format: ADME, organism-based; outline: as §1
[5] = Biodistribution after day 6 in mouse tumor; format: ADME, organism-based; outline: as §1
[6] = Biodistribution after day 6 in mouse liver; format: ADME, organism-based; outline: as §1
[7] = Biodistribution after day 3 in mouse blood; format: ADME, organism-based; outline: as §1
[8] = Biodistribution after day 9 in mouse muscle; format: ADME, organism-based, Muscle tissue; outline: as §1
[9] = Biodistribution after day 3 in mouse liver; format: ADME, organism-based; outline: as §1
[10] = Biodistribution after day 3 in mouse kidney; format: ADME, organism-based; outline: as §1
[11] = Biodistribution after day 9 in mouse tumor; format: ADME, organism-based; outline: as §1
[12] = Biodistribution after day 9 in mouse lung; format: ADME, organism-based; outline: as §1
[13] = Biodistribution after day 1 in mouse blood; format: ADME, organism-based; outline: as §1
[14] = Biodistribution after day 1 in mouse heart; format: ADME, organism-based; outline: as §1
[15] = Biodistribution after day 6 in mouse heart; format: ADME, organism-based; outline: as §1
[16] = Biodistribution after day 3 in mouse spleen; format: ADME, organism-based; outline: as §1
[17] = Biodistribution after day 1 in mouse lung; format: ADME, organism-based; outline: as §1
[18] = Biodistribution after day 9 in mouse kidney; format: ADME, organism-based; outline: as §1
[19] = Biodistribution after day 1 in mouse spleen; format: ADME, organism-based; outline: as §1
[20] = Biodistribution after day 3 in mouse muscle; format: ADME, organism-based, Muscle tissue; outline: as §1
[21] = Biodistribution after day 9 in mouse liver; format: ADME, organism-based; outline: as §1
[22] = Biodistribution after day 6 in mouse brain; format: ADME, organism-based; outline: as §1
[23] = Biodistribution after day 1 in mouse muscle; format: ADME, organism-based, Muscle tissue; outline: as §1
[24] = Biodistribution after day 3 in mouse tumor; format: ADME, organism-based; outline: as §1
[25] = Biodistribution after day 9 in mouse brain; format: ADME, organism-based; outline: as §1
[26] = Biodistribution after day 6 in mouse kidney; format: ADME, organism-based; outline: as §1
[27] = Biodistribution after day 6 in mouse lung; format: ADME, organism-based; outline: as §1
[28] = Biodistribution after day 1 in mouse tumor; format: ADME, organism-based; outline: as §1
[29] = Biodistribution after day 3 in mouse heart; format: ADME, organism-based; outline: as §1
[30] = Biodistribution after day 9 in mouse heart; format: ADME, organism-based; outline: as §1
[31] = Biodistribution after day 1 in mouse brain; format: ADME, organism-based; outline: as §1
[32] = Biodistribution after day 3 in mouse brain; format: ADME, organism-based; outline: as §1
[33] = Biodistribution after day 6 in mouse blood; format: ADME, organism-based; outline: as §1
[34] = Biodistribution after day 1 in mouse liver; format: ADME, organism-based; outline: as §1
[35] = Biodistribution after day 3 in mouse lung; format: ADME, organism-based; outline: as §1
[36] = Biodistribution after day 6 in mouse muscle; format: ADME, organism-based, Muscle tissue; outline: as §1

Structure (SMILES)	concentration at 6 day [1] [ng/g]	concentration at 1 day [3] [ng/g]	concentration at 6 day [5] [ng/g]	concentration at 6 day [6] [ng/g]	concentration at 3 day [7] [ng/g]	concentration at 3 day [9] [ng/g]	concentration at 3 day [10] [ng/g]	concentration at 1 day [13] [ng/g]	concentration at 1 day [14] [ng/g]	concentration at 6 day [15] [ng/g]	concentration at 3 day [16] [ng/g]	concentration at 1 day [17] [ng/g]	concentration at 1 day [19] [ng/g]	concentration at 3 day [20] [ng/g]	concentration at 6 day [22] [ng/g]	concentration at 1 day [23] [ng/g]	concentration at 3 day [24] [ng/g]	concentration at 6 day [26] [ng/g]	concentration at 6 day [27] [ng/g]	concentration at 1 day [28] [ng/g]	other results
CCc1c(CC)c2cc3nc(cc4[nH]c(c(C)c4CC)c4[nH]c(cc5nc(cc1[nH]2)C(CCC(=O)NC1C(O)OC(CO)C(O)C1O)=C5C)c(CC)c4C)C(C)=C3CCC(=O)NC1C(O)OC(CO)C(O)C1O (stereo not given)	8000	1100	330000	370	2000	430	1900	1440	5400	6400	7800	4900	3600	21000	750	8000	66000	1500	6000	32000	concentration at 9 day [2]: 9700 ng/g; concentration at 9 day [4]: 1500 ng/g; concentration at 9 day [8]: 11000 ng/g; concentration at 9 day [11]: 23000 ng/g; concentration at 9 day [12]: 8000 ng/g; concentration at 9 day [18]: 2800 ng/g; concentration at 9 day [21]: 470 ng/g; concentration at 9 day [25]: 520 ng/g; concentration at 3 day [29]: 9000 ng/g; concentration at 9 day [30]: 6000 ng/g; concentration at 1 day [31]: 550 ng/g; concentration at 3 day [32]: 770 ng/g; concentration at 6 day [33]: 2200 ng/g; concentration at 1 day [34]: 290 ng/g; concentration at 3 day [35]: 8000 ng/g; concentration at 6 day [36]: 17000 ng/g
CCC1=C(CC)c2cc3[nH]c(cc4[nH]c(c(C)c4CC)c4[nH]c(cc5nc(cc1n2)C(CCC(=O)NCCOCCOCCN)=C5C)c(CC)c4C)c(C)c3CCC(=O)NCCOCCOCCN	3300	640	51000	4200	3020	25000	6800	1690	2000	9200	11000	1700	1300	29000	2400	1900	114000	3800	7000	4200	concentration at 3 day [29]: 15500 ng/g; concentration at 1 day [31]: 500 ng/g; concentration at 3 day [32]: 5000 ng/g; concentration at 6 day [33]: 2450 ng/g; concentration at 1 day [34]: 210 ng/g; concentration at 3 day [35]: 19000 ng/g; concentration at 6 day [36]: 45000 ng/g
CCc1c(CC)c2cc3nc(cc4[nH]c(c(C)c4CC)c4[nH]c(cc5nc(cc1[nH]2)C(CCC(=O)NCCOCCOCCO)=C5C)c(CC)c4C)C(C)=C3CCC(=O)NCCOCCOCCO	14000	3100	180000	16000	9300	61000	59000	7000	8000	4800	11000	13000	4600	9300	4300	10000	130000	52000	19000	22000	concentration at 3 day [29]: 7800 ng/g; concentration at 1 day [31]: 2700 ng/g; concentration at 3 day [32]: 4300 ng/g; concentration at 6 day [33]: 3400 ng/g; concentration at 1 day [34]: 14000 ng/g; concentration at 3 day [35]: 11000 ng/g; concentration at 6 day [36]: 3400 ng/g
C=CC1=C(C)c2cc3nc(cc4[nH]c(cc5[nH]c(cc1n2)c(C)c5CCC(=O)NC1C(O)OC(CO)C(O)C1O)c(CCC(=O)NC1C(O)OC(CO)C(O)C1O)c4C)C(C=C)=C3C (stereo not given) [PORPHYRIN]	12000	700	260000	1320	900	800	3100	1090	2700	1700	16000	2000	22000	4200	320	3500	131000	4300	1400	34000	concentration at 9 day [2]: 9000 ng/g; concentration at 9 day [4]: 800 ng/g; concentration at 9 day [8]: 3600 ng/g; concentration at 9 day [11]: 37000 ng/g; concentration at 9 day [12]: 2300 ng/g; concentration at 9 day [18]: 510 ng/g; concentration at 9 day [21]: 960 ng/g; concentration at 9 day [25]: 370 ng/g; concentration at 3 day [29]: 1450 ng/g; concentration at 9 day [30]: 2400 ng/g; concentration at 1 day [31]: 420 ng/g; concentration at 3 day [32]: 410 ng/g; concentration at 6 day [33]: 980 ng/g; concentration at 1 day [34]: 1100 ng/g; concentration at 3 day [35]: 1700 ng/g; concentration at 6 day [36]: 5100 ng/g

Continued, in another order:

concentration at 6 day [1] [ng/g]	concentration at 1 day [3] [ng/g]	concentration at 6 day [5] [ng/g]	concentration at 6 day [6] [ng/g]	concentration at 3 day [7] [ng/g]	concentration at 3 day [9] [ng/g]	concentration at 3 day [10] [ng/g]	concentration at 1 day [13] [ng/g]	concentration at 1 day [14] [ng/g]	concentration at 6 day [15] [ng/g]	concentration at 3 day [16] [ng/g]	concentration at 1 day [17] [ng/g]	concentration at 1 day [19] [ng/g]	concentration at 3 day [20] [ng/g]	concentration at 6 day [22] [ng/g]	concentration at 1 day [23] [ng/g]	concentration at 3 day [24] [ng/g]	concentration at 6 day [26] [ng/g]	concentration at 6 day [27] [ng/g]	concentration at 1 day [28] [ng/g]	Structure (SMILES)	other results
960	440	130000	1200	900	1500	330	500	950	760	1390	480	1290	760	290	1020	220000	460	710	109000	CCc1c(CC)c2cc3nc(cc4[nH]c(c(C)c4CC)c4[nH]c(cc5nc(cc1[nH]2)C(CCC(=O)N(CCO)CCO)=C5C)c(CC)c4C)C(C)=C3CCC(=O)N(CCO)CCO [SAPPHYRIN]	concentration at 3 day [29]: 960 ng/g; concentration at 1 day [31]: 240 ng/g; concentration at 3 day [32]: 270 ng/g; concentration at 6 day [33]: 500 ng/g; concentration at 1 day [34]: 1420 ng/g; concentration at 3 day [35]: 710 ng/g; concentration at 6 day [36]: 710 ng/g
3900	2800	49000	10000	3400	13000	5700	950	3100	5200	8000	2500	4100	36000	160	3600	89000	1700	3200	58000	CCc1c(CC)c2cc3nc(cc4[nH]c(c(C)c4CC)c4[nH]c(cc5nc(cc1[nH]2)C(CCC(=O)NCCN(CCN)CCN)=C5C)c(CC)c4C)C(C)=C3CCC(=O)NCCN(CCN)CCN	concentration at 3 day [29]: 10700 ng/g; concentration at 1 day [31]: 870 ng/g; concentration at 3 day [32]: 400 ng/g; concentration at 6 day [33]: 1170 ng/g; concentration at 1 day [34]: 1030 ng/g; concentration at 3 day [35]: 13000 ng/g; concentration at 6 day [36]: 22000 ng/g
